Measurements pooled from the literature.
Protocols differ between the studies behind these lines.
Target: Tyrosine-protein kinase receptor Tie-1 (TIE1, Homo sapiens, UniProt P35590)

SMILES | read-out | technique | tested at | remaining binding [%]
O=C(c1ccc(Nc2ncc(Cl)c(-c3cc4ccccc4s3)n2)cc1)N1CCC(N2CCCC2)CC1 | binding | competition with immobilised ligand | 1 µM | 4.8
COc1cnc(Nc2cccc(S(N)(=O)=O)c2)nc1N1CCN(c2ccccc2)C(=O)C1 | binding | competition with immobilised ligand | 1 µM | 100
c1cnn2ncc(-c3ccnc(N4CCC45COC5)n3)c2c1 | binding |  | 1 µM | 100
CCS(=O)(=O)c1cc2cc(C[C@](O)(CC(C)(C)c3ccc(F)cc3C(N)=O)C(F)(F)F)[nH]c2cn1 | cell-free assay | competition with immobilised ligand | 1 µM | 100
F[C@@H]1CCN(c2nccc(-c3cnn4ncccc34)n2)C1 | binding |  | 1 µM | 100
CS(=O)(=O)NCC[C@H](NC(=O)c1cncc2c1cnn2-c1ccc(F)cc1)c1ccnc(S(C)(=O)=O)c1 | cell-free assay | competition with immobilised ligand | 1 µM | 100
CN(C)c1nccc(-c2cnc3ncccn23)n1 | binding |  | 1 µM | 83
O=C(c1ccc(Nc2nccc(-c3cc4ccccc4s3)n2)cc1)N1CCC(N2CCCC2)CC1 | binding | competition with immobilised ligand | 1 µM | 23
c1cncc(-c2cccc(Nc3nccc(NC4CCCCC4)n3)c2)c1 | binding | competition with immobilised ligand | 10 µM | 17
N[C@@H]1CCN(c2nccc(-c3cnn4ncccc34)n2)C1 | binding |  | 1 µM | 100
CCCCN(CCCC)C(=O)CN1C[C@@H](c2cc(OC)c3c(c2)OCO3)[C@H](C(=O)O)[C@H]1CC(C)(C)CCC | cell-free assay | competition with immobilised ligand | 1 µM | 94.7
CNC(=O)[C@@H]1CC[C@@H](n2c(-c3ccc4cnccc4c3)nc3ccc(C(=O)NCc4cccc(C(N)=O)c4)cc32)C1 | binding | competition with immobilised ligand | 1 µM | 85
Cc1noc([C@H]2C[C@@H](c3ccc(C(F)(F)F)cc3)CN(C(=O)N3CCS(=O)(=O)C3)C2)n1 | cell-free assay | competition with immobilised ligand | 1 µM | 89
C[C@H]1CCN(c2nccc(-c3cnn4ncccc34)n2)C1 | binding |  | 1 µM | 75
C[C@@H](c1ccc(-n2cnc3c(N)ncnc32)cc1)N1CCc2nn(C)c(Cc3ccccc3)c2C1=O | binding | competition with immobilised ligand | 0.1 µM | 84
CN(C)c1nccc(-c2cnn3ncccc23)n1 | binding |  | 1 µM | 100
CCc1ccccc1C(=O)Nc1n[nH]c2c(C)c(F)c(C3C(C#N)=C(C)N(C)C(C)=C3C#N)cc12 | cell-free assay | competition with immobilised ligand | 1 µM | 100
Cc1cnc(Nc2ccc(C(=O)N3CCC(N4CCCC4)CC3)cc2)nc1-c1cc2ccccc2s1 | binding | competition with immobilised ligand | 1 µM | 10
CN(c1nccc(-c2cnn3ncccc23)n1)C1CC1 | binding |  | 1 µM | 100
O=C(Nc1c[nH]nc1C(=O)NC1CCNCC1)c1cc(F)cc(F)c1 | binding | competition with immobilised ligand | 1 µM | 100
CNCc1ccccc1-c1csc([C@H](C)Nc2nc(C)nc3cc(OC)c(OC)cc23)c1 | cell-free assay | competition with immobilised ligand | 1 µM | 100
C=CC(=O)N1CCC(C(=O)NCC(=O)N2CCN(c3nc(-c4cnc(N)nc4C(F)F)nc(N4CCOCC4)n3)CC2)CC1 | binding | competition with immobilised ligand | 1 µM | 100
